For 59 compounds, activation results are on record in PubChem BioAssay AID602194 (The Scripps Research Institute Molecular Screening Center, 2012).

Molecules are shown by their SMILES. Screen size: about 2,400 compounds; about 140 (5.8%) were called active. The list is a sample of the results. Unmarked numbers belong to inactive results.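 How the source made its calls: active means mean activation across replicates exceeds the hit threshold derived in the earlier primary screen (cut at about 18% in these data); inactive means the rest.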

Chain of Mu-type opioid receptor (Homo sapiens) + Delta-type opioid receptor (Homo sapiens) (P35372 whole entry, looked up): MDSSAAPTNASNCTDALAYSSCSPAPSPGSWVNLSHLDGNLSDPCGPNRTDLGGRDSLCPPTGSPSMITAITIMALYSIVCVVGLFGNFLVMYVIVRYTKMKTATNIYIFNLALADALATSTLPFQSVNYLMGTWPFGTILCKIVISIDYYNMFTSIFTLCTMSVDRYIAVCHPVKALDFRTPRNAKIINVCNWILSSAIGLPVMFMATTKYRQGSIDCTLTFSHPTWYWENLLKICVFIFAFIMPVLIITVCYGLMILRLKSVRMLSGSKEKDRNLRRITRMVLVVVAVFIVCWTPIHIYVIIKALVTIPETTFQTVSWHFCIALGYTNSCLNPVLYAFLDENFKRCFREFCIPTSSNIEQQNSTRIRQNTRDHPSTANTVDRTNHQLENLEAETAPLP
Chain of Mu-type opioid receptor (Homo sapiens) + Delta-type opioid receptor (Homo sapiens) (P41143 whole entry, looked up): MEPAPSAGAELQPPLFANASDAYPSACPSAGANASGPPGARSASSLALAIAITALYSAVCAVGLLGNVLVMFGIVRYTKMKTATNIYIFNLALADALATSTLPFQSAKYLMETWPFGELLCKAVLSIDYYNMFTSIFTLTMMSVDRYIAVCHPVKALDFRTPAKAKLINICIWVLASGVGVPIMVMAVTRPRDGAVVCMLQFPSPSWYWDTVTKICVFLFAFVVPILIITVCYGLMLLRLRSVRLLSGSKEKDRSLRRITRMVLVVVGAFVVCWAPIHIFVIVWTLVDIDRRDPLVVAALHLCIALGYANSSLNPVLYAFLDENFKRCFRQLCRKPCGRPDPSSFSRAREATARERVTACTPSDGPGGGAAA

In the test the target is Mu-type opioid receptor (Homo sapiens) + Delta-type opioid receptor (Homo sapiens) (UniProt P35372+P41143). As to the kind of experiment: agonists of MOR-DOR heterodimerization, counter-screen for MC4R biased agonist project, cell-based, luminescence (AID 602194). The note with it: U2OS PathHunter beta-arrestin, beta-gal luminescence; at 9.2 µM; active compounds read high; percent of deltorphin B response, DMSO zero. Summed up:
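Repeats: triplicate; Test system: U2OS Mu-Delta cell line; Benchmarks: Deltorphin B 0.9 µM final as 100%, DMSO only as 0%; Measured by: beta-gal complementation luminescence; Schedule: 3 h compound exposure at 37 °C, 1 h room-temperature readout; Dosing: single dose, 9.2 µM final nominal compound concentration.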
Background: Counterscreens check selectivity or assay interference.
As to `Oc1ccccc1N1CCN(c2ncnc3sc(-c4ccccc4)cc23)CC1`, the activation was 3.28%.

For the compound `COc1ccc(-c2cc(NC=O)c3ncc(-c4ccccc4)n3c2)cc1OC`, the activation is 3.12%.

For the compound `O=C(CCCCCn1c(=S)[nH]c2cc3c(cc2c1=O)OCO3)N1CCN(c2ccc(F)cc2)CC1`, the activation was 3.68%.

Take `O=C(CCCN1C(=O)/C(=C\c2ccco2)SC1=S)Nc1cccc2ccccc12`: the activation is 4.3%.

Take `Cc1ccc(-n2nc(C)c(/C=N/NC(=O)c3cccs3)c2Cl)cc1`: the activation is 7.37%.

For `COc1ccc(C(=O)c2oc3ccc(Br)cc3c2NC(C)=O)cc1`, the activation was 1.7%.

Take `Cc1ccc([C@H]2C[C@H](O)[C@@H](n3cc(COC(=O)c4ccccc4)nn3)CN2C(=O)C2CCCCC2)cc1`: the activation was 5.71%.

As for `Clc1ccccc1Nc1nc(NCc2cccs2)nc2ccsc12`, the activation is 5.36%.

In the case of `COc1c(Cl)cc(C(=O)Nc2ccc(Cl)cn2)cc1Cl`, the activation is 7.15%.

Regarding `CCc1ccc(Nc2ncc3c(n2)CC(c2ccco2)CC3=O)cc1` (centres undefined), the activation was 13.5%.

In the case of `O=C(COC(=O)c1cccc(Br)c1)Nc1cccc2c1C(=O)c1ccccc1C2=O`, the activation is 6.2%.

With `CCC(=O)c1cc2c(cc1NC(=O)c1cccs1)OCCO2`, the activation was 3.16%.

Regarding `CSc1nc2sc3c(c2c(=O)[nH]1)CCc1ccccc1-3`, the activation was 7.74%.

As to `O=C(c1cc(-c2cccc(O)c2)on1)N1CCc2ccccc2C1`, the activation was 11.4%.

For the compound `Cc1cccc(C)c1OC(=O)CSc1nnc(-c2ccccc2)o1`, the activation is 3.88%.

With `Cc1cc(/C=C(/C#N)C(=O)Nc2ccc(Cl)cc2)c(C)n1-c1cccnc1`, the activation is 4.36%.

As for `COc1cc(/C=C(\C#N)C(=O)Nc2ccc3ccccc3c2)c([N+](=O)[O-])cc1OC`, the activation is 10.3%.

For `Cc1ccc(Sc2ccc(NC(=O)c3ccc(F)cc3)cc2C#N)cc1`, the activation was 4.2%.

With `O=C(NC(c1ccc(-c2ccccc2)cc1)c1cnccn1)C1CCN(CCOc2ccc(Cl)cc2Cl)CC1` (centres undefined), the activation is 9.53%.

Consider `CCCCN1CC(C)(C)[C@H](CC(=O)Nc2ccc(Br)cc2)C1=O`, for which the activation is 4.9%.

For `COc1ccccc1-c1cc(NC(C)=O)c2ncc(-c3ccc(F)cc3)n2c1`, the activation is 4.19%.

Turning to `COCCN(CCOC)S(=O)(=O)c1ccc(C(=O)Nc2nc3c(s2)CCc2ccccc2-3)cc1`, the activation is 6.22%.

In the case of `COc1ccc(OCC(=O)Nc2ccc(N3CCC(C)CC3)cc2)cc1`, the activation is 2.59%.

Take `N#CCC(=O)N/N=C/c1cn(Cc2ccc3ccccc3c2)c2ccccc12`: the activation is 25.5% (active).

Turning to `CCOC(=O)c1c(-c2ccc(C)cc2C)csc1NC(=O)CSc1nnnn1C`, the activation is 7.04%.

Regarding `COc1ccc(Cc2nnc(NC(=O)c3ccc(OC)cc3OC)s2)cc1`, the activation is 4.47%.

For the compound `CCc1ccc2c(c1)cc(CN(C(=S)Nc1ccccc1Cl)C1CC1)c1nnnn12`, the activation was 2.95%.

For `Cc1csc(NC(=O)c2ccc(-c3ccc(Cl)cc3Cl)o2)n1`, the activation was 5.41%.

On to `CC(=O)Nc1ccc(NC(=O)c2sc3nc4c(c(-c5ccc(C)cc5)c3c2N)CCC4)cc1`, for which the activation is 14.3%.

For `O=C(OC12CC3CC(CC(C3)C1)C2)c1ccc(NCc2cc(O)ccc2O)cc1`, the activation was 7.74%.

`CCN(CC)C(=O)Oc1ccc(Br)cc1C(=O)Nc1ccc(F)c(Cl)c1`: the activation is 3.45%.

Consider `CCOC(=O)c1c(-c2ccccc2)oc2cc(Br)c(O)c(C=O)c12`, for which the activation was 3.34%.

Consider `Cc1cc(OCc2cc(C(=O)NCc3cc(C(C)C)no3)no2)cc(C)c1Cl`, for which the activation was 3.52%.

With `Cn1c(=S)sc2ccc3ccccc3c21`, the activation is 6.66%.

Take `Clc1ccc(Nc2ncnc3c2nnn3Cc2ccccc2)cc1`: the activation is 5.74%.

As for `CC(=O)Nc1cc(-c2ccccc2N(C)C)cn2c(-c3ccc(F)c(Cl)c3)cnc12`, the activation was 4.79%.

As to `CSc1ccc(/C=N\NC(=O)COc2ccc(Cl)cc2Br)cc1`, the activation is 5.52%.

As to `O=C(OCc1cn(-c2ccc(Cl)c(Cl)c2)nn1)c1ccccc1Cl`, the activation was 3.56%.

As for `COc1ccc(Cl)cc1-n1c(C)cc(C(=O)OCC(=O)N2CC(=O)Nc3ccccc32)c1C`, the activation was 3.77%.

On to `COc1cccc2sc(N(CCCN(C)C)C(=O)C(c3ccccc3)c3ccccc3)nc12`, for which the activation was 9.67%.

For the compound `Cc1ccc(S(=O)(=O)NCCC(=O)Nc2ccc(C)c(Cl)c2)cc1C`, the activation is 10.4%.

For the compound `COCCNc1nc(Nc2ccccc2Cl)c2sc(-c3ccccc3)cc2n1`, the activation is 5.13%.

For the compound `CCN1CCN(CCNC(=O)c2ccc(/C=C3/Sc4ccccc4N(Cc4cccc(C)c4)C3=O)cc2)CC1`, the activation is 4.15%.

Consider `CCCCNc1c(-c2cccc(Sc3ccc(OC)cc3)c2)nc2ccccn12`, for which the activation was 6.07%.

In the case of `O=C(Nc1sc2c(c1-c1nc3ccccc3[nH]1)CCCC2)C1CC1`, the activation is 4.53%.

`CC(=O)c1cccc(-c2cnc3c(NC=O)cc(-c4ccc(N(C)C)cc4)cn23)c1`: the activation is 2.52%.

For `CCOc1ccc(/C=C/C(=O)OCC(=O)c2ccccc2OC)cc1OC`, the activation is 3.55%.

For the compound `COc1ccc2sc(-c3ccc(S(C)(=O)=O)cc3)c(C#Cc3cncn3C)c2c1`, the activation was 9.34%.

Take `Cc1ccc(-n2cc3ccc([N+](=O)[O-])cc3n2)cc1`: the activation was 7.27%.

As to `Cc1ccccc1NC(=O)c1ccc(COc2ccc3c(C)cc(=O)oc3c2)cc1`, the activation is 12.7%.

As to `CN(C)CCCN(C(=O)c1ccc(S(=O)(=O)N2CCCCCC2)cc1)c1nc2ccc(Br)cc2s1`, the activation is 16.5%.

On to `CCN1C[C@@H]2[C@@H]3C(=O)N(Cc4ccccc4)C(=O)[C@@H]3[C@](Cc3ccccc3)(C(=O)OC)N2C1=NC1CCCCC1`, for which the activation is 5.52%.

Regarding `COC(=O)c1nc2n(n1)C(c1ccc([N+](=O)[O-])cc1)C(C(=O)Nc1ccc(Cl)cc1)=C(C)N2` (centres undefined), the activation was 3.4%.

For `CCn1c(SCC(=O)Nc2cccc(F)c2)nnc1-c1cc2cc(Br)ccc2o1`, the activation was 6.83%.

Regarding `O=C(CCCn1c(SCC(=O)c2ccc(F)cc2)nc2ccccc2c1=O)NCc1ccco1`, the activation was 33.1% (active).

Take `CC(=O)c1sc(NC(=O)CCCOc2ccccc2C)nc1C`: the activation was 7.21%.

`COc1cccc(CNC(=O)c2nnn(CC(=O)Nc3cc(Cl)ccc3C)c2N)c1`: the activation was 11.8%.

Regarding `Cc1ccc(-c2csc(SCC(=O)Nc3cc(C)on3)n2)cc1`, the activation was 7.19%.

As for `CCOC(=O)c1nn(-c2ccccc2F)c2nc(Nc3ccccc3)cc(=O)n12`, the activation is 17.8%.
